Experimental data from ChEMBL document CHEMBL3526066, “In vitro metabolism of 17-(dimethylaminoethylamino)-17-demethoxygeldanamycin in human liver microsomes” (Drug Metab Dispos, 2011).
One block for each molecule: values may come before it.

Experiments:
[1] = test system: Liver microsome; test: Retention time in human liver microsomes treated with 10 uM […] after 2 hrs by liquid chromatography-tandem mass spectrometry; type: ADME
Method in brief: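 17-DMAG (10 µM initial) was incubated with HLMs (1 mg/ml) in 0.1 M phosphate buffer with 3.3 mM MgCl2 and 1 mM β-NADPH at 37°C for 2 h alongside negative controls, then quenched with ice-cold acetonitrile. Samples were run on a C18 column with a 0.1% formic acid/ammonium formate–acetonitrile gradient (10–90% B in 10 min) using MS full scan, MRM, EPI and MS3 scans.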

[2] = test system: Liver microsome; test: Drug level in human liver microsomes treated with 1 uM 17-DMAG by liquid chromatography-tandem mass spectrometry in presence of 10 uM alpha-naphthoflavone CYP1A2 inhibitor; type: ADME
Method in brief: (§1)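 Pooled HLMs in 0.1 M phosphate buffer pH 7.4 with 1 mM β-NADPH, 3.3 mM MgCl2 and the selective inhibitor were preincubated 3 min at 37°C in a shaking water bath. 17-DMAG (1 µM final) was then added and incubated 20 min at 37°C, with parallel no-inhibitor controls. M1, M2, M3, M4 and M6 were quantified by LC-MS/MS MRM. Inhibition was taken as the ratio of metabolite formed with versus without inhibitor.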

[3] = test system: Liver microsome; test: Drug level in human liver microsomes treated with 1 uM 17-DMAG by liquid chromatography-tandem mass spectrometry in presence of 1 uM tranylcypromine CYP2A6 inhibitor; type: ADME; method in brief: as §1
[4] = test system: Liver microsome; test: Drug level in human liver microsomes treated with 1 uM 17-DMAG by liquid chromatography-tandem mass spectrometry in presence of 1 uM quercetin CYP2C8 inhibitor; type: ADME; method in brief: as §1
[5] = test system: Liver microsome; test: Drug level in human liver microsomes treated with 1 uM 17-DMAGby liquid chromatography-tandem mass spectrometry in presence of 1 uM sulfaphenazole CYP2C9 inhibitor; type: ADME; method in brief: as §1
[6] = test system: Liver microsome; test: Drug level in human liver microsomes treated with 1 uM 17-DMAG by liquid chromatography-tandem mass spectrometry in presence of 10 uM ticlopidine CYP2B6 inhibitor; type: ADME; method in brief: as §1
[7] = test system: Liver microsome; test: Drug level in human liver microsomes treated with 1 uM 17-DMAG by liquid chromatography-tandem mass spectrometry in presence of 1 uM quinidine CYP2D6 inhibitor; type: ADME; method in brief: as §1
[8] = test system: Liver microsome; test: Drug level in human liver microsomes treated with 1 uM 17-DMAG by liquid chromatography-tandem mass spectrometry in presence of 10 uM diethyldithiocarbamate CYP2E1 inhibitor; type: ADME; method in brief: as §1
[9] = target: Cytochrome P450 3A4 (Homo sapiens, UniProt P08684); test: Drug level assessed as human recombinant CYP3A4-mediated oxidative metabolism treated with 1 uM 17-DMAG after 30 mins by liquid chromatography-tandem mass spectrometry; type: ADME; details: recombinant enzyme, 0.5 h
Chain of Cytochrome P450 3A4 (P08684 whole entry): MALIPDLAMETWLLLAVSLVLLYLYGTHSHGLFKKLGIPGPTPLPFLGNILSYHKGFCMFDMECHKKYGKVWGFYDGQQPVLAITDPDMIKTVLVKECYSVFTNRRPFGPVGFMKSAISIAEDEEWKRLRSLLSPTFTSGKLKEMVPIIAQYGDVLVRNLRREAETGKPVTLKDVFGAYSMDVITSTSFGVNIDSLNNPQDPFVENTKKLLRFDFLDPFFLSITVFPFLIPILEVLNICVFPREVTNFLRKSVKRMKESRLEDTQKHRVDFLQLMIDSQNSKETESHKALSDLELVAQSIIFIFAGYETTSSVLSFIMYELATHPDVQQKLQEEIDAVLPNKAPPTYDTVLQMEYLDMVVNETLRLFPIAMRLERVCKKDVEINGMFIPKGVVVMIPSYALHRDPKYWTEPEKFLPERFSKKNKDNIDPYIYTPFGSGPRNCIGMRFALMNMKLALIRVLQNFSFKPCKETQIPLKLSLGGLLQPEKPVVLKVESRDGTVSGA
Method in brief: (§2)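 Recombinant human P450 (E. coli-expressed, coexpressed with cytochrome b5), 20 pmol per 200 µl incubation with 0.2 mg reduced β-NADPH and 3.3 mM MgCl2 in 0.1 M phosphate buffer pH 7.4. Preincubated at 37°C in a shaking water bath, then 1 µM 17-DMAG added. E. coli control microsomes lacking P450 cDNA served as negative control. Metabolite (M1–M4, M6) formation rates were read by LC-MS/MS MRM and expressed as percent of the CYP3A4 rate.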

[10] = target: T1, Cytochrome P450 2C8 (Homo sapiens, UniProt P10632); test: Drug level assessed as human recombinant CYP2C8-mediated oxidative metabolism treated with 1 uM 17-DMAG relative to CYP3A4; type: ADME; details: recombinant enzyme; method in brief: as §2
T1 sequence (P10632 whole entry): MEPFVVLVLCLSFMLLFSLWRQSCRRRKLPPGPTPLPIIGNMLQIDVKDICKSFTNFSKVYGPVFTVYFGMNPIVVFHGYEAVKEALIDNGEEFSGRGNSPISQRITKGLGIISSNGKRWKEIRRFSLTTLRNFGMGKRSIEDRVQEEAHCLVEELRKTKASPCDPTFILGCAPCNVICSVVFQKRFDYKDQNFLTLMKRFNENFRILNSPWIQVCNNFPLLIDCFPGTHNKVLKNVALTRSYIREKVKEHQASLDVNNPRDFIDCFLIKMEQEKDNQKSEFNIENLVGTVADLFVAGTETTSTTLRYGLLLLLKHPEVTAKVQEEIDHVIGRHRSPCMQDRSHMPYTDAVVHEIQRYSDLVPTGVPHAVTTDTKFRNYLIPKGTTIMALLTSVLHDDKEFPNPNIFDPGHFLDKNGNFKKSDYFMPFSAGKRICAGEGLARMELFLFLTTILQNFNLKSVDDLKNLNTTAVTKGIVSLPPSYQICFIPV

[11] = target: Cytochrome P450 2D6 (Homo sapiens, UniProt P10635); test: Drug level assessed as human recombinant CYP2D6-mediated oxidative metabolism treated with 1 uM 17-DMAG relative to CYP3A4; type: ADME; details: recombinant enzyme; method in brief: as §2
Chain of Cytochrome P450 2D6 (P10635 whole entry): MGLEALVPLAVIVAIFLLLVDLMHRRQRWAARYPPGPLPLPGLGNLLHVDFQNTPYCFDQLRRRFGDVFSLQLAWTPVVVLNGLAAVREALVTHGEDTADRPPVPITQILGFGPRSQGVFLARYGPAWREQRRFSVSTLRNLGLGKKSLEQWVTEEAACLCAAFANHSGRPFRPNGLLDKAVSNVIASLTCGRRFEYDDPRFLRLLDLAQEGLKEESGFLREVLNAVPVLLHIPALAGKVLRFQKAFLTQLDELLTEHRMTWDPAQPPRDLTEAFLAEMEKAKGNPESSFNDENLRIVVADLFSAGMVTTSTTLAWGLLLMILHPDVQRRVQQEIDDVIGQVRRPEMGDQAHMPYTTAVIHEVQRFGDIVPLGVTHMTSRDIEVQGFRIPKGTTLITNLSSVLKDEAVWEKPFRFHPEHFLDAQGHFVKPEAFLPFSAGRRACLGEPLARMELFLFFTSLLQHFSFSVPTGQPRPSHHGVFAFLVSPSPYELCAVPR

[12] = target: T2, Cytochrome P450 2A6 (Homo sapiens, UniProt P11509); test: Drug level assessed as human recombinant CYP2A6-mediated oxidative metabolism treated with 1 uM 17-DMAG relative to CYP3A4; type: ADME; details: recombinant enzyme; method in brief: as §2
T2 sequence (P11509 whole entry): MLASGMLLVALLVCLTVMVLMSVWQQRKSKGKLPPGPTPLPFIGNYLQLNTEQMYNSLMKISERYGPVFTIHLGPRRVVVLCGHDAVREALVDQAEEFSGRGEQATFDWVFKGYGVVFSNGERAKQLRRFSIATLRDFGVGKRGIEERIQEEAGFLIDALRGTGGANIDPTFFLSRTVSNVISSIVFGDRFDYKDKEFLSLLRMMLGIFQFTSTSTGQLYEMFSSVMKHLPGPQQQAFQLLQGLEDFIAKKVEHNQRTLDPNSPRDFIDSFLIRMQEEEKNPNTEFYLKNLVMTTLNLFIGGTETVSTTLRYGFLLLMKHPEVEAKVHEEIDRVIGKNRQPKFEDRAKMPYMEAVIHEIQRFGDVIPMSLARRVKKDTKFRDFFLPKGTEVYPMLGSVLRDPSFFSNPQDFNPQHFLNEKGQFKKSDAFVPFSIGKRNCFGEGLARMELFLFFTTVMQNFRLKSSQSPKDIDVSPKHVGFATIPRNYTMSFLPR

[13] = target: Cytochrome P450 2C19 (Homo sapiens, UniProt P33261); test: Drug level assessed as human recombinant CYP2C19-mediated oxidative metabolism treated with 1 uM 17-DMAG relative to CYP3A4; type: ADME; details: recombinant enzyme; method in brief: as §2
Chain of Cytochrome P450 2C19 (P33261 whole entry): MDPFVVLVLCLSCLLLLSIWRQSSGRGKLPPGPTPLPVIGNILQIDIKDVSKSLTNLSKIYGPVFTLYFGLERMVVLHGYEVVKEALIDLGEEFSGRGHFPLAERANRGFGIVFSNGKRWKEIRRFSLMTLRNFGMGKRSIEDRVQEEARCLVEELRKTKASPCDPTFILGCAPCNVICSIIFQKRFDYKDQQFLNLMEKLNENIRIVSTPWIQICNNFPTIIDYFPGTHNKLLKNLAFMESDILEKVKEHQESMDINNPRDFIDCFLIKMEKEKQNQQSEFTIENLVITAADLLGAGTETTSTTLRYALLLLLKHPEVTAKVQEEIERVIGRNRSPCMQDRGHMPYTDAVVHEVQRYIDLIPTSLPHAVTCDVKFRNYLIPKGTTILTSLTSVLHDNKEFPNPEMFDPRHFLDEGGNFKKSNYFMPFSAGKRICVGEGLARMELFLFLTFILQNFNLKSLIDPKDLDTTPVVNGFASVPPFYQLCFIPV

[14] = target: T3, Cytochrome P450 1A2 (Homo sapiens, UniProt P05177); test: Drug level assessed as human recombinant CYP1A2-mediated oxidative metabolism treated with 1 uM 17-DMAG relative to CYP3A4; type: ADME; details: recombinant enzyme; method in brief: as §2
T3 sequence (P05177 whole entry): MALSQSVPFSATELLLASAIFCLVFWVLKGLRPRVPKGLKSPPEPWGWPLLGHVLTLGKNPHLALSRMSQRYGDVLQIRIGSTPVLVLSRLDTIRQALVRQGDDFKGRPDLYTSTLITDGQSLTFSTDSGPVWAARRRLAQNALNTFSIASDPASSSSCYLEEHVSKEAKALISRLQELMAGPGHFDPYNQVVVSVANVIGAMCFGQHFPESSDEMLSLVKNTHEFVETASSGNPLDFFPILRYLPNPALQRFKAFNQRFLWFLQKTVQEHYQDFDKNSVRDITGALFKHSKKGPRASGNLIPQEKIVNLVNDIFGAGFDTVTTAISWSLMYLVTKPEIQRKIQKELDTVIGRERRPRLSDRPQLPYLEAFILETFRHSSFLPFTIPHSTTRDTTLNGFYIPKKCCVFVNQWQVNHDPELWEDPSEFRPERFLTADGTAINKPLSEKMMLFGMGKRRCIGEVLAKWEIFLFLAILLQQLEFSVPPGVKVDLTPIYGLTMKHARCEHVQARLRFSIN

[15] = test system: Liver microsome; test: Drug metabolism in human liver microsomes assessed as (4E,6Z,8S,9S,10E,12S,13R,14S,16R)-19-(2-(dimethylamino)ethylamino)-13,14-dihydroxy-8-methoxy-4,10,12,16-tetramethyl-3,20,22-trioxo-2-azabicyclo[16.3.1]docosa-1(21),4,6,10,18-pentaen-9-yl carbamate formation at 37 degC in presence of reduced GSH by liquid chromatography-tandem mass spectrometry; type: ADME; details: read-out: Km(app)
[16] = test system: Liver microsome; test: Drug metabolism in human liver microsomes assessed as (4E,6Z,8S,9S,10E,12S,13R,14S,16R)-19-(2-(dimethylamino)ethylamino)-8,13-dihydroxy-14-methoxy-4,10,12,16-tetramethyl-3,20,22-trioxo-2-azabicyclo[16.3.1]docosa-1(21),4,6,10,18-pentaen-9-yl carbamate formation at 1 uM 17-DMAG by liquid chromatography-tandem mass spectrometry in presence of 1 uM ketoconazole CYP3A inhibitor; type: ADME
[17] = target: Cytochrome P450 3A5 (Homo sapiens, UniProt P20815); test: Drug metabolism assessed as human recombinant CYP3A5-mediated (4E,6Z,8S,9S,10E,12S,13R,14S,16R)-19-(2-(dimethylamino)ethylamino)-13-hydroxy-8,14-dimethoxy-4,10,12,16-tetramethyl-3,20,22-trioxo-2-azabicyclo[16.3.1]docosa-1(21),4,6,10,18-pentaen-9-yl carbamate formation at 1 uM relative to CYP3A4; type: ADME; details: recombinant enzyme
Chain of Cytochrome P450 3A5 (P20815 whole entry): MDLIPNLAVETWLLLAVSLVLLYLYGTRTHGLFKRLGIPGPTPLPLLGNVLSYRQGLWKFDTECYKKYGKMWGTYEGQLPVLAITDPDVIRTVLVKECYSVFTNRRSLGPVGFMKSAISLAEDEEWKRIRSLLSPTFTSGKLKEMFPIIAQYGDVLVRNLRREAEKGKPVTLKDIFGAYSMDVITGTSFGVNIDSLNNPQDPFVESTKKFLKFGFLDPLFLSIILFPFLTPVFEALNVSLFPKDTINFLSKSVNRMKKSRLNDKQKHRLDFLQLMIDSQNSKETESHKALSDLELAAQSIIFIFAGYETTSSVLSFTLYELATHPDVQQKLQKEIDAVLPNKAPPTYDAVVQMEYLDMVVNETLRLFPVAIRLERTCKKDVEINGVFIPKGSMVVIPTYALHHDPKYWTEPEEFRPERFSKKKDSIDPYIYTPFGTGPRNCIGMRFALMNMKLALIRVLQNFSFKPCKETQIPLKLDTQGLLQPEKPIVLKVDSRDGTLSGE

[18] = target: T4, Cytochrome P450 2B6 (Homo sapiens, UniProt P20813); test: Drug metabolism assessed as human recombinant CYP2B6-mediated oxidative metabolism at 1 uM by liquid chromatography-tandem mass spectrometry; type: ADME; details: recombinant enzyme
T4 sequence (P20813 whole entry): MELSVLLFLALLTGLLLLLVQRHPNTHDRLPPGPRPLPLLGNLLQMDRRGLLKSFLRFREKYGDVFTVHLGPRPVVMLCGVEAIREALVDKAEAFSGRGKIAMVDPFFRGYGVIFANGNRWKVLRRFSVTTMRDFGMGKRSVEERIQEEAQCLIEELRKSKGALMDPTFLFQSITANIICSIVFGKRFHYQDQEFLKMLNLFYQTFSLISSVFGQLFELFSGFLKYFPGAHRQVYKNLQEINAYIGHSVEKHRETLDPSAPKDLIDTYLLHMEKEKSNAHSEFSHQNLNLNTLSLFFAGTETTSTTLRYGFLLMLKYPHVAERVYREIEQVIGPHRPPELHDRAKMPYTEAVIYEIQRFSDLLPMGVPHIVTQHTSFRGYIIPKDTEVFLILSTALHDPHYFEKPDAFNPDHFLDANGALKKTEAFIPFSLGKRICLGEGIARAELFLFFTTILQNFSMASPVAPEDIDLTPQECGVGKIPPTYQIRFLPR

[19] = target: Cytochrome P450 2C9 (Homo sapiens, UniProt P11712); test: Drug metabolism assessed as human recombinant CYP2C9-mediated oxidative metabolism at 1 uM by liquid chromatography-tandem mass spectrometry; type: ADME; details: recombinant enzyme
Chain of Cytochrome P450 2C9 (P11712 whole entry): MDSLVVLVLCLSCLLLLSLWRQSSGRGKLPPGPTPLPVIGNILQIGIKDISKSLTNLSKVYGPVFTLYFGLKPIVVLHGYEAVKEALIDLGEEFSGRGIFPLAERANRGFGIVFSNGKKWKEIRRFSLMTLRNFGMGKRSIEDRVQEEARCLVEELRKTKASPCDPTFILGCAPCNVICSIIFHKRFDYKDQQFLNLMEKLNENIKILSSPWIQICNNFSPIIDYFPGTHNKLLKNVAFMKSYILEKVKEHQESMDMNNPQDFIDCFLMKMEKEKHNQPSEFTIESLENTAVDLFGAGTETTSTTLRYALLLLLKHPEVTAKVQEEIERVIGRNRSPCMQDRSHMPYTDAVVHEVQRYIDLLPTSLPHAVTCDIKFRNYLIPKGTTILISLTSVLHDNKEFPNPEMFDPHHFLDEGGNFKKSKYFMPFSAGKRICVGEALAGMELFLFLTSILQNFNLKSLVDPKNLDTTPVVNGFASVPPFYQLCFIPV

[20] = target: Cytochrome P450 2E1 (Homo sapiens, UniProt P05181); test: Drug metabolism assessed as human recombinant CYP2E1-mediated oxidative metabolism at 1 uM by liquid chromatography-tandem mass spectrometry; type: ADME; details: recombinant enzyme
Chain of Cytochrome P450 2E1 (P05181 whole entry): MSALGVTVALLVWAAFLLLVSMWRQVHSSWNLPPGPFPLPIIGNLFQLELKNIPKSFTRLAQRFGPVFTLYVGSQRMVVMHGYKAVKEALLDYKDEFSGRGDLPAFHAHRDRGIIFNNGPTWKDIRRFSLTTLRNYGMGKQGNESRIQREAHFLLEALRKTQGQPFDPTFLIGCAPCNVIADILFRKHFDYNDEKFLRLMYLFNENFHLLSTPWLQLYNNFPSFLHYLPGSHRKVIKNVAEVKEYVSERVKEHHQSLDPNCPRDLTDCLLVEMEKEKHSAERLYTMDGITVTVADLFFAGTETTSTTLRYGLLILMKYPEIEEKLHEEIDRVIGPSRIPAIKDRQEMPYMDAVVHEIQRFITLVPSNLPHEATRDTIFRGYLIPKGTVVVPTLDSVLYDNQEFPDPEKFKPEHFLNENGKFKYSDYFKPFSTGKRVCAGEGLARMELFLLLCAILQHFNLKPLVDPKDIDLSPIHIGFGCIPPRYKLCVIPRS

[21] = test system: Liver microsome; test: Metabolic stability in human liver microsomes at 5 uM by liquid chromatography-tandem mass spectrometry; type: ADME
Method in brief: (§3)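 Pooled human liver microsomes (1 mg/ml) were incubated at 37°C with substrate (5 µM final), 1 mM β-NADPH and 3.3 mM MgCl2 in 0.1 M phosphate buffer, with or without 5 mM reduced GSH. Aliquots were taken from 1 to 120 min and quenched in ice-cold acetonitrile containing internal standard. LC-MS/MS peak-area ratios to internal standard were normalised to the 1-min sample.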

[22] = Terminal half life in human; type: ADME, organism-based; details: in vivo, read-out: beta t1/2 (converted)
[23] = Total clearance in human; type: ADME, organism-based; details: in vivo
[24] = Drug metabolism in human liver microsomes assessed as stability after 2 hrs relative to control by liquid chromatography-tandem mass spectrometry; type: ADME; details: read-out: Stability; method in brief: as §3
[25] = test system: Liver microsome; test: Drug metabolism in human liver microsomes assessed as (4E,6Z,8S,9S,10E,12S,13R,14S,16R)-19-(2-(dimethylamino)ethylamino)-13-hydroxy-10-(hydroxymethyl)-8,14-dimethoxy-4,12,16-trimethyl-3,20,22-trioxo-2-azabicyclo[16.3.1]docosa-1(21),4,6,10,18-pentaen-9-yl carbamate formation at 37 degC in presence of reduced GSH by liquid chromatography-tandem mass spectrometry; type: ADME; details: read-out: Km(app)

Retention_time [1]: 6.8 min
Drug metabolism [2]: metabolite_detected
Drug metabolism [3]: metabolite_detected
Drug metabolism [4]: metabolite_detected
Drug metabolism [5]: metabolite_detected
Drug metabolism [6]: metabolite_detected
Drug metabolism [7]: metabolite_detected
Drug metabolism [8]: metabolite_detected
Drug metabolism [9]: metabolite_detected
Drug metabolism [10]: metabolite_detected
Drug metabolism [11]: metabolite_detected
Drug metabolism [12]: metabolite_detected
Drug metabolism [13]: metabolite_detected
Drug metabolism [14]: metabolite_detected
SMILES: CO[C@H]1/C=C\C=C(/C)C(=O)NC2=CC(=O)C(NC(O)CN(C)C)=C(C[C@@H](CO)C[C@H](OC)[C@H](O)[C@@H](CO)/C=C(\C)[C@@H]1OC(N)=O)C2=O (stereo not given in full)

SMILES: CO[C@H]1/C=C\C=C(/C)C(=O)NC2=CC(=O)C(NCCN(C)C)=C(C[C@@H](C)C[C@H](OC)[C@H](O)[C@@H](C)/C=C(\C)[C@@H]1OC(N)=O)C2=O (stereo in doubt) [ALVESPIMYCIN]
Km [15]: 7.83 µM
Drug metabolism [16]: metabolite_not_detected
Drug metabolism [17]: metabolite_not_detected
Drug metabolism [18]: metabolite_not_detected
Drug metabolism [19]: metabolite_not_detected
Drug metabolism [20]: metabolite_not_detected
Stability [21]: Stable
half-life [22]: 960 min
clearance [23]: 123 mL/min
remaining at 2 h [24]: 24%
Km [25]: 6.61 µM
